Most compounds without a hit are left out; they make up all but 3.9% or so of the library.
Gli-Sufu antag: blocks Gli-Sufu signaling in a luciferase reporter; Sufu-KO-LIGHT fibroblasts, Gli luciferase reporter luminescence; inhibition, % at 5 µM; hit rate 0.74% among 340,000; AID 588413;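 active means inhibition above about 55%, limit read from the data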;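 further: 0% = DMSO-treated cells and 100% = wells with medium but no cells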
697 NFkB inh: inhibitors of the PMA/ionomycin-induced NF-kB reporter in 697 B cells; 697 B-cell NF-kB luciferase reporter, 16 h; inhibition, % at 4 µM; AID 435022; hit rate 0.33% among 330,000; in the data active means inhibition above about 35%
CHOP inh: inhibitors of CHOP induction in ER stress response; CHO-K1 CHOP-promoter luciferase, tunicamycin-induced, 15-18 h; inhibition, % at 10 µM; hit rate 3.8% among 220,000; AID 2732;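 active means compounds that reduced the stress-induced luciferase reporter signal by more than about 70% of percent inhibition, limit read from the data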;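 further: 0% = tunicamycin plus vehicle and 100% = wells without tunicamycin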
CHOP UPR activ: apoptotic UPR (CHOP) activation. CHO-CHOP luciferase reporter, luminescence; percent of tunicamycin response over DMSO baseline. activation, % at 10 µM. hit rate 0.34% among 330,000. AID 449763;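 active means at 10 µM dose, activation of 40% or more, normalized to positive control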;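 further: 100% = tunicamycin at 10 µg/mL and 0% = DMSO alone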
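Material: CHO-CHOP cells, stable luciferase reporter of PERK-eIF2a-CHOP signalling; quantity: 500 reporter cells seeded per well; buffer or medium: F12 medium containing 10% fetal bovine serum; compound: one dose, 10 µM in 0.5% DMSO; incubation: 6 h compound treatment, 37 °C; measured by: Steady-Glo luciferase luminescence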
XBP1 UPR activ: activators of adaptive arm of unfolded protein response (XBP1); AID 463104; CHO-XBP1 luciferase reporter, IRE1-XBP1 UPR activation, luminescence; percent of tunicamycin response, DMSO as zero; hit rate 0.33% among 330,000; activation, % at 20 µM;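 active means versus positive control, 20 µM dose yields 30% or more activation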;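 further: 100% = tunicamycin at 10 µg/mL and 0% = DMSO only wells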
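Material – CHO cell line with stable XBP1 luciferase reporter · Buffer or medium – F12 plus 10% FBS · Compound – single point, 20 µM final compound, 1% DMSO · Schedule – 16-18 h cell attachment at 37 °C, then 6 h compound exposure · Signal – Steady-Glo luminescence read · Benchmarks – high control tunicamycin 10 µg/mL final, low control DMSO vehicle only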
Jurkat NFkB inh: lowers PMA/ionomycin-induced NF-kB signal in Jurkat cells | PMA/ionomycin-induced NF-kB luciferase reporter, luminescence | inhibition, % at 4 µM | hit rate 0.53% among 330,000 | AID 435003; in the data active means inhibition above about 50%
Jurkat NFkB conf: lowers PMA/ionomycin-induced NF-kB signal in Jurkat cells | inhibition, % at 4 µM | shares compounds with Jurkat NFkB inh | Jurkat NF-kB luciferase, 16 h | AID 435020 | hit rate 27% among 2,700;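 active means inhibition reaching about 45% at 4 µM in either replicate, limit read from the data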;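 further: plate controls were PMA/ionomycin stimulated DMSO wells for no effect and unstimulated DMSO wells for full effect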
* = called active by the depositor; . = not tested or not shown.

SMILES	Gli-Sufu antag	697 NFkB inh	CHOP inh	CHOP UPR activ	XBP1 UPR activ	Jurkat NFkB inh	Jurkat NFkB conf
COc1ccc2nc(Nc3ccccc3)sc2c1	-27	-132	24	0	3	-186	-117
CC(CN1CCCCC1)OC(=O)COc1ccc(Br)cc1 (configuration not stated)	2	18	.	0	1	2	.
Cc1nn(-c2nc3ccccc3s2)c(N)c1-c1ccccc1	-91	-232	-53	6	4	-165	-118
c1ccc(CN2CCOCC2)cc1	-1	3	17	-2	0	-7	.
C=CCN(CC=C)CC(O)Cn1c2ccccc2c2ccccc21 (configuration not stated)	5	-14	59	0	2	10	.
Cc1noc(C)c1COc1ccc(CC(=O)NCc2ccccc2)cc1	39	-58	10	2	-2	62*	47
CCOc1cc(-c2cc(-c3ccc(C)cc3)nc(N)c2C#N)ccc1O	2	-39	70*	2	7	51*	14
CCc1ccc(CCC(=O)Nc2ncc(Cc3ccccc3Cl)s2)o1	20	-58	24	2	11	66*	2
CC1(C)N=C(N)N=C(N)N1c1ccc(Oc2ccc(Cl)cc2)c(Cl)c1	65*	29	.	-1	0	82*	66*
Cc1ccc(NC(=O)COC(=O)c2oc3ccccc3c2C)cc1S(=O)(=O)N1CCOCC1	1	-12	.	0	-3	15	.
COc1ccc(NC(=O)COc2cc(C)cc(C)c2)cc1S(=O)(=O)N1CCCCC1	-4	-54	.	-1	-5	57*	23
Cc1ccc(C(=O)Nc2ccc3c4c(cccc24)CC3)cc1[N+](=O)[O-]	-1	-22	0	0	0	85*	13
Cc1cccc(/C=N/NC(=O)Cc2ccc(Cl)cc2)c1O	6	13	.	1	-6	20	.
CCc1ccccc1N(CC(=O)NC(C)(C)C)C(=O)CCC(=O)Nc1ccccn1	3	-2	.	-1	-6	-7	.
Nc1nc(-c2ccccc2)nc2sc3c(c12)CCCC3	-107	-244	49	10	4	-162	-156
COC1=C(c2ccccc2)C(=O)c2ccccc2C1=O	-4	-4	7	0	-3	-8	.
Cc1ccc(S(=O)(=O)N2CCCCC2CCNC(=O)C(=O)NCCc2ccco2)cc1 (configuration not stated)	0	-15	.	1	-2	60*	25
CN(C)CCCNS(=O)(=O)c1ccc(NC2CCCCCC2)c([N+](=O)[O-])c1	36	-26	.	3	6	56*	23
CC(C)(C)NC(=O)COC(=O)c1ccccc1OCC(=O)Nc1ccc(Br)cc1	-11	-69	69	3	5	1	.
C=CCn1c(Oc2cc(C)ccc2C)nc2c1c(=O)n(C)c(=O)n2C	2	-11	19	-3	-1	54*	16
COc1ccccc1NC(=O)c1nnn(CC(=O)Nc2ccccc2)c1N	-3	7	11	-1	0	-1	.
CN1/C(=C\C(=O)c2cccc([N+](=O)[O-])c2)Sc2ccccc21	-67	-101	.	8	6	-175	-1
Cc1ccc(C(=O)c2cc([N+](=O)[O-])ccc2N2CCOCC2)cc1C	18	-75	3	0	2	66*	51*
COc1cc(CC2COC(=O)C2(O)Cc2ccc(O)c(OC)c2)ccc1O (configuration not stated)	17	-14	33	3	-2	12	.
CCOc1ccc(/C=C2\SC(=S)N(CC(=O)Nc3ccccn3)C2=O)cc1	-10	2	.	1	18	-6	.
